Source: ChEMBL document CHEMBL1221305, “Synthesis and evaluation of oryzalin analogs against Toxoplasma gondii” (Bioorg Med Chem Lett, 2010)
Activity calls are given as the source filed them. The calls are words filed in the database; no cut-off is given here.

How the values were obtained:
[1] = tested on: Toxoplasma gondii; assay: Antimicrobial activity against Toxoplasma gondii infected in HFF after 8 days by plaque assay; type: functional, organism-based; conditions: 192 h
[2] = tested on: Toxoplasma gondii; assay: Antimicrobial activity against Toxoplasma gondii RH infected in HFF assessed as inhibition of parasite replication at 10 to 25 uM after 28 hrs by immunofluorescence assay; type: functional, organism-based
Summary of the method: (§1)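 Human fibroblast (HFF) cultures infected with intracellular T. gondii were exposed to compound in DMSO, with DMSO-only controls. They were fixed 28 h after infection for immunofluorescence. Parasite subpellicular microtubules were stained green, with host microtubules or parasite surface antigen P30/SAG1 in red and DNA in blue. Matched phase-contrast images were taken, and parasites per vacuole were scored.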

[3] = tested on: Toxoplasma gondii; assay: Antimicrobial activity against Toxoplasma gondii RH infected in HFF assessed as inhibition of parasite growth at 10 to 25 uM after 28 hrs by immunofluorescence assay; type: functional, organism-based; summary of the method: as §1
[4] = tested on: Toxoplasma gondii RH; assay: Inhibition of tubulin in Toxoplasma gondii RH infected in HFF assessed as microtubules disruption at 10 to 25 uM after 28 hrs by immunofluorescence assay; summary of the method: as §1
[5] = tested on: Toxoplasma gondii; assay: Antimicrobial activity against Toxoplasma gondii RH infected in HFF assessed as inhibition of parasite replication at 0.5 uM after 28 hrs by immunofluorescence assay; type: functional, organism-based
[6] = tested on: Toxoplasma gondii RH; assay: Inhibition of tubulin in Toxoplasma gondii RH infected in HFF assessed as microtubules disruption at 0.5 uM after 28 hrs by immunofluorescence assay
Summary of the method: (§2)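 Human foreskin fibroblast (HFF) cultures infected with intracellular Toxoplasma were treated for 28 h with 0.5 µM compound in DMSO, with DMSO vehicle as control. Read-out was immunofluorescence: host cell microtubules in red, parasite subpellicular microtubules/tubulin in green, and host and parasite DNA in blue. Microtubules were scored as filamentous linear arrays or as diffuse staining, with matched phase-contrast images.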

[7] = target: Tubulin (Homo sapiens) (UniProt P68371+Q9H4B7+P0DPH7+P68366+Q13509+Q71U36+P04350+Q3ZCM7+P07437+P68363+Q9BQE3+Q6PEY2+Q13885+Q9BVA1+Q9BUF5); assay: Inhibition of tubulin in HFF assessed as microtubules disruption at 0.5 uM after 28 hrs by immunofluorescence assay; summary of the method: as §2
[8] = tested on: HFF; assay: Cytotoxicity against HFF assessed as reduction of cell viability at 0.5 uM after 17 hrs by MTS assay; type: cell-based; conditions: human
Summary of the method: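 Host HFF cells were treated for 17 h with compound at 0.5 µM or 30 µM. Viable cells were quantified by tetrazolium dye (MTS, CellTiter reagent) assay.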

[9] = tested on: HFF; assay: Cytotoxicity against HFF assessed as cell vacuolation at 30 uM after 17 hrs by MTS assay; type: cell-based; conditions: human
[10] = tested on: HFF; assay: Cytotoxicity against HFF assessed as assessed as reduction of cell viability at 30 uM after 17 hrs by MTS assay; type: cell-based; conditions: human

Q: How did the IC50 [1] turn out when CCCCN(CCCC)c1c([N+](=O)[O-])cc(C(F)(F)F)c(N)c1[N+](=O)[O-] was run?
A: Its IC50 is 510 nM.

Q: Which results are given for NS(=O)(=O)c1cc([N+](=O)[O-])c(N(CC2CCCCC2)CC2CCCCC2)c([N+](=O)[O-])c1?
A: inhibition [2]: Active; inhibition [3]: Active; inhibition [4]: inactive

Q: For CCCN(CCC)c1c(C#N)cc(S(N)(=O)=O)cc1C#N, which IC50 [1] is on record?
A: The IC50 was 4800 nM.

Q: For CCCCN(CCCC)c1c([N+](=O)[O-])cc(S(N)(=O)=O)cc1[N+](=O)[O-], which IC50 [1] is on record?
A: The IC50 was 1100 nM.

Q: Which results are given for NS(=O)(=O)c1cc([N+](=O)[O-])c(N(Cc2ccccc2)Cc2ccccc2)c([N+](=O)[O-])c1?
A: inhibition [2]: Active; inhibition [3]: Active; inhibition [4]: inactive

Q: CCN(CC)c1c([N+](=O)[O-])cc(C(F)(F)F)c(N)c1[N+](=O)[O-] [DINITRAMINE] was tested. Which IC50 [1] did it give?
A: The IC50 was 70 nM.

Q: For NS(=O)(=O)c1cc([N+](=O)[O-])c(N(Cc2ccccc2)CC2CC2)c([N+](=O)[O-])c1, which IC50 [1] is on record?
A: Its IC50 is 2100 nM.

Q: How did the IC50 [1] turn out when CCCN(CCC)c1c([N+](=O)[O-])cc(S(N)(=O)=O)cc1[N+](=O)[O-] [ORYZALIN] was run?
A: The IC50 was 250 nM.

Q: How did the inhibition [5] turn out when CCCN(CCC)c1c([N+](=O)[O-])cc(C(F)(F)F)c(N)c1[N+](=O)[O-] was run?
A: Its inhibition is “Active”.

Q: What about the inhibition [6] of the same molecule?
A: The inhibition was “Active”.

Q: What about the IC50 [1] of the same molecule?
A: Its IC50 is 36 nM.

Q: What about the Activity [7] of the same molecule?
A: The Activity was “Non-toxic”.

Q: What about the Activity [8] of the same molecule?
A: The Activity was “Non-toxic”.

Q: For CCCN(CCC)c1c([N+](=O)[O-])cc(C(F)(F)F)cc1[N+](=O)[O-] [TRIFLURALIN], which IC50 [1] is on record?
A: Its IC50 is 650 nM.

Q: Which IC50 [1] does the source give for CCCN(CCC)c1c([N+](=O)[O-])cc(S(=O)(=O)Nc2ccc(O)cc2)cc1[N+](=O)[O-] here?
A: Its IC50 is 2600 nM.

Q: Which results are given for Cc1ccc(CN(Cc2ccc(C)cc2)c2c([N+](=O)[O-])cc(S(N)(=O)=O)cc2[N+](=O)[O-])cc1?
A: inhibition [2]: Active; inhibition [3]: Active; Activity [9]: Toxic; inhibition [4]: inactive

Q: With NS(=O)(=O)c1cc([N+](=O)[O-])c(N(CCc2ccccc2)CCc2ccccc2)c([N+](=O)[O-])c1 as the molecule, how does the Activity [10] read?
A: Its Activity is “Toxic”.

Q: What about the inhibition [2] of the same molecule?
A: The inhibition was “Active”.

Q: What about the inhibition [3] of the same molecule?
A: The inhibition was “Active”.

Q: What about the Activity [9] of the same molecule?
A: The Activity was “Toxic”.

Q: And the inhibition [4]?
A: Its inhibition is “inactive”.

Q: How did the IC50 [1] turn out when CCCN(CCC)c1c([N+](=O)[O-])cc(S(=O)(=O)N(C)C)cc1[N+](=O)[O-] was run?
A: The IC50 was 3400 nM.

Q: CCCN(CCC)c1c([N+](=O)[O-])cc([N+](=O)[O-])cc1C(F)(F)F was tested. Which IC50 [1] did it give?
A: Its IC50 is 7800 nM.

Q: For CCCN(CCC)c1c([N+](=O)[O-])cc(S(=O)(=O)Nc2ccccc2)cc1[N+](=O)[O-], which IC50 [1] is on record?
A: Its IC50 is 6700 nM.

Q: How did the IC50 [1] turn out when NS(=O)(=O)c1cc([N+](=O)[O-])c(N(CCCl)Cc2ccccc2)c([N+](=O)[O-])c1 was run?
A: The IC50 was 850 nM.

Q: CCCN(CCC)c1c([N+](=O)[O-])cc(S(=O)(=O)NCCO)cc1[N+](=O)[O-] was tested. Which IC50 [1] did it give?
A: Its IC50 is 26000 nM.

Q: NS(=O)(=O)c1cc([N+](=O)[O-])c(N(CCCCl)Cc2ccccc2)c([N+](=O)[O-])c1 was tested. Which IC50 [1] did it give?
A: Its IC50 is 2600 nM.

Q: CC(C)CN(CC(C)C)c1c([N+](=O)[O-])cc(S(N)(=O)=O)cc1[N+](=O)[O-] was tested. Which IC50 [1] did it give?
A: Its IC50 is 350 nM.
